Test results from PMC7174984 (Bioconjugate chemistry, 2020).
Like-named read-outs stand apart in the source and are kept apart here. Values belong to the molecule of their own block, whether it stands above or below them.

Assays:
MDA-MB-231 cells [1] = assay: Cellular uptake of dyes, blocking experiment; assay type: cell-based, Human; conditions: for effect of BSP on cellular uptake in SFM: 250 μM BSP; for effect of BSA added to SFM on cellular uptake: BSA only in the media, FACS; for effect of serum on cellular uptake: media with 10% FBS versus serum free media
Outline: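 MDA-MB-231 cells (50,000) seeded in serum medium overnight, then starved 4 h in serum-free medium. Groups: no serum (reference), 10% FBS, and 250 μM BSP preblock for 5 min with or without serum. Test compound added for 30 min, then washed. Read by confocal (670 nm excitation) or by FACS after enzyme-free detachment (633 nm excitation, 750/45 emission). Separate arms used DMOG 24 h beforehand for hypoxia, or BSA alone in medium.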

HSA [2] = target: T1, HSA (Homo sapiens, UniProt P02768); assay: UV-vis/fluorescence spectroscopy of dye interaction with albumin; assay type: binding; conditions: for formation of noncovalent adduct with albumin: UV absorbance maximum shift on mixing with HSA or serum
albumin = conditions: cited from earlier work
HSA [3] = target: T1, HSA; conditions: absorption maxima red-shifted in presence of albumin; cited from earlier work
HepG2 cells = assay: Cellular uptake of dyes into HepG2 liver cancer cells; assay type: cell-based; conditions: compared with MDA-MB-231 data
Outline: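 HepG2 cells kept in DMEM with 10% FBS at 37 °C and 5% CO₂, passaged at 70% confluency. Live-cell dye uptake imaged by confocal microscopy with a 20×/0.75 water objective; NIR excitation at 670 nm, detection at 716−789 nm.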

MDA-MB-231 cells [4] = assay: BSA-FITC and dye colocalization by confocal microscopy; assay type: cell-based, Human
Outline: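 50,000 MDA-MB-231 cells (grown in DMEM/10% FBS, 37 °C, 5% CO₂) incubated with test dye (10 μM) and equimolar BSA-FITC, either mixed just before use, preincubated 24 h, or added with BSA-FITC whose Cys34 was blocked by 24 h 6-maleimidohexanoic acid pretreatment. Cells then washed twice with PBS and imaged confocally (NIR: 670 nm excitation, 716−789 nm; FITC: 490 nm excitation, 500−589 nm). Pearson coefficient computed.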

[5] = test system: subcutaneous triple negative breast tumors (E0771); assay type: in vivo, C57Bl/6 mice; conditions: 25 nmol iv
Outline: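 Female C57Bl/6 mice, 6 wk old (20−30 g), inoculated subcutaneously in left flank with 5 × 10⁶ E0771 cells in PBS. 25 nmol test compound in 10% BSA given iv; NIR imaging (760 nm excitation, 4 mW/cm²) at 0.5, 1, 2, 4, 24 and 48 h. TBR = tumor fluorescence over nearby healthy tissue; at least 3 animals per time point; mean ± s.d.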

[6] = Biodistribution in resected tumors and organs at 48 h post-injection; assay type: in vivo, C57Bl/6 mice; conditions: 25 nmol iv, tumors and organs resected 48 h post-injection
Outline: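 Tumor-bearing C57Bl/6 mice (subcutaneous E0771) anesthetized with ketamine (100 mg/kg) and xylazine (10 mg/kg), abdomen opened by midline incision; 25 nmol test compound in 10% BSA given iv. Imaged at 48 h with intraoperative NIR system (760 nm excitation, 4 mW/cm²; 800 nm emission). ROI signal/background ratio over organs or tumor; at least 3 animals; one-way ANOVA with Tukey test; mean ± s.d.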

[7] = Pharmacokinetics, clearance and urinary excretion; assay type: in vivo, CD-1 mice; conditions: 25 nmol iv
Outline: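 Healthy CD-1 mice (25 g) dosed iv with 25 nmol test compound in saline with 10% BSA. Blood taken at 0, 10, 30, 60, 120, 180, 240 and 300 min, spun 3000 rpm for 20 min; plasma fluorescence read by NIR imaging. For excretion, male mice had the penis ligated before dosing and were killed at 4 h; urine fluorescence read by spectrophotometer.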

OATP1B3 [8] = conditions: PC-3 prostate cancer xenograft; cited from earlier work
OATP1B3 [9] = conditions: ARCePE prostate cancer xenograft; cited from earlier work

T1 sequence (P02768 25-609): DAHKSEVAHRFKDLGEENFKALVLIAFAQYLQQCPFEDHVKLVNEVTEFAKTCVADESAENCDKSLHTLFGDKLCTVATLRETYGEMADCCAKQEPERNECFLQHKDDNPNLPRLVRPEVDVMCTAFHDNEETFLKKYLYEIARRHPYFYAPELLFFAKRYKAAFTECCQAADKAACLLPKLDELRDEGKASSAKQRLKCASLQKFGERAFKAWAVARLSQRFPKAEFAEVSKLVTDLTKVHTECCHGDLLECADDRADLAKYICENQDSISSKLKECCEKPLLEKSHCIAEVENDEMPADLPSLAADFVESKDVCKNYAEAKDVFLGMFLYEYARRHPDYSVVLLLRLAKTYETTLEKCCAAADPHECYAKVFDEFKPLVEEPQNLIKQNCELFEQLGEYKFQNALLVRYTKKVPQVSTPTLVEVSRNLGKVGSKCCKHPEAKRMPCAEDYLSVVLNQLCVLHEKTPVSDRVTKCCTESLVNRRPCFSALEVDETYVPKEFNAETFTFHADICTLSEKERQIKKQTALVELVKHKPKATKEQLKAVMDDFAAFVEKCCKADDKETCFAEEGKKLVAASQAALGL

Structure (SMILES): O=C1OC(c2ccc(O)c(S(=O)(=O)O)c2)(c2ccc(O)c(S(=O)(=O)O)c2)c2c(Br)c(Br)c(Br)c(Br)c21 [BSP, Bromosulfophthalein]
fraction bound to albumin (albumin; after iv injection): more than 99%
unbound BSP (albumin; equimolar concentrations of BSP and albumin): less than 0.1%

Structure (SMILES): CCCN1C(=CC=C2CCCC(C=CC3=[N+](CCC)c4ccccc4C3(C)C)=C2Cl)C(C)(C)c2ccccc21.[I-] [4-Cl]
formation of noncovalent adduct with albumin (HSA [3]): implying noncovalent complexation

Structure (SMILES): CC1(C)C(/C=C/C2=C(Cl)C(=C/C=C3\N(CCCCCC(=O)O)c4ccccc4C3(C)C)/CCC2)=[N+](CCCCCC(=O)O)c2ccccc21 [1-Cl]
effect of BSA added to SFM on cellular uptake (MDA-MB-231 cells [1]): almost identical to those in serum
effect of serum on cellular uptake (MDA-MB-231 cells [1]): suppressed
decrease of uptake by BSP (MDA-MB-231 cells [1]; serum free media, 250 μM BSP preblock, dye 20 μM, FACS quantitation): 40−50%
uptake into HepG2 cells, trend (HepG2 cells): followed the same trends
formation of noncovalent adduct with albumin (HSA [2]): form a non-covalent adduct with albumin
displacement of dye from albumin by BSP (HSA [2]; up to 50 equiv BSP, either order of addition): not displaced from albumin by BSP
Pearson coefficient of colocalization (MDA-MB-231 cells [4]; 1-Cl preincubated with Cys34-blocked BSA-FITC): 0.56
Pearson coefficient of colocalization with BSA-FITC (MDA-MB-231 cells [4]; dye 10 μM and ~1 equiv BSA-FITC, noncovalent adduct): 0.65
time post-injection at which high contrast was observed [5]: 48 h
maximum TBR ([5]; 48 h post-injection): 3.5
tumor accumulation and persistence ([5]; up to 48 h): high tumor accumulation and prolonged retention
persistence in body at 48 h (biodistribution) [6]: persisted
urinary excretion ([7]; CD-1 mice): Insignificant urinary excretion
blood plasma (fluorescence) elimination half-life ([7]; healthy CD-1 mice, plasma fluorescence up to 5 h): 3.253 h
reduction of tumor uptake on OATP1B3 knockdown (OATP1B3 [8]): approximately 40%
reduction of tumor uptake on OATP1B3 knockdown (OATP1B3 [9]): ~ 25%

Further lines, with some results ahead:

formation of noncovalent adduct with albumin (HSA [2]): appear to form noncovalent adducts
Structure (SMILES): CC1(C)C(/C=C/C=C/C=C/C=C2\N(CCCCS(=O)(=O)[O-])c3ccc4ccccc4c3C2(C)C)=[N+](CCCCS(=O)(=O)[O-])c2ccc3ccccc3c21.[Na+] [ICG]
effect of BSP on cellular uptake in SFM (MDA-MB-231 cells [1]; serum free media): suppressed
effect of BSA added to SFM on cellular uptake (MDA-MB-231 cells [1]): suppressed
effect of serum on cellular uptake (MDA-MB-231 cells [1]): suppressed

formation of noncovalent adduct with albumin (HSA [2]): appear to form noncovalent adducts
Structure (SMILES): CC1(C)C(=CC=C2CCCC(C=CC3=[N+](CCCCS(=O)(=O)[O-])c4ccccc4C3(C)C)=C2Cl)N(CCCCS(=O)(=O)[O-])c2ccccc21.[Na+] [2-Cl]
effect of BSP on cellular uptake in SFM (MDA-MB-231 cells [1]; serum free media): suppressed
effect of BSA added to SFM on cellular uptake (MDA-MB-231 cells [1]): suppressed
effect of serum on cellular uptake (MDA-MB-231 cells [1]): suppressed
